According to ChEMBL document CHEMBL1134291, “The synthesis of a prodrug of doxorubicin designed to provide reduced systemic toxicity and greater target efficacy” (J Med Chem, 2001):
Where a SMILES comes first, the peptide text is derived from it. [ ]: non-standard residue; d: D form. The star is where a group is joined. Doxorubicin(3'-N) = COc1cccc2c1C(=O)c1c(O)c3c(c(O)c1C2=O)C[C@@](O)(C(=O)CO)C[C@@H]3O[C@H]1C[C@H](N*)[C@H](O)[C@H](C)O1; X1 = COc1cccc2c1C(=O)c1c(O)c3c(c(O)c1C2=O)C[C@@](O)(C(=O)CO)C[C@@H]3OC1CC(N*)C(O)C(C)O1; Chg = N[C@H](C(=O)O)C1CCCCC1; Orn = NCCC[C@H](N)C(=O)O

Tests used:
DuPro = test: Concentration required to kill 50% of tumor cells in PSA nonproducing DuPRO human prostate cancer cell line; format: functional, cell-based
LNCaP [1] = test: Concentration required to kill 50% of tumor cells in PSA producing LNCaP human prostate cancer cell line; format: functional, cell-based
Mus musculus [2] = test: Maximum nonlethal drug dose which could be administered (ip) to non tumor bearing nude mice for 5 consecutive days; format: functional
LNCaP [3] = test: Percentage PSA reduction relative to vehicle control following intraperitoneal injection of conjugate dose for 5 consecutive days to nude mice bearing LNCaP tumor xenografts; format: functional, Homo sapiens
Mus musculus [4] = test: Percentage weight reduction relative to vehicle control following intraperitoneal (ip) injection of conjugate dose for 5 consecutive days to nude mice bearing LNCaP tumor xenografts( 7.6 umol/kg dose); format: functional
PSA = test: Time required for PSA to hydrolyze 50% (t1/2); format: ADME; details: PSA (enzyme)
Mus musculus [5] = test: Percentage weight reduction relative to vehicle control following intraperitoneal (ip) injection of conjugate dose for 5 consecutive days to nude mice bearing LNCaP tumor xenografts(14.8 umol/kg dose); format: functional
Mus musculus [6] = test: Percentage weight reduction relative to vehicle control following intraperitoneal (ip) injection of conjugate dose for 5 consecutive days to nude mice bearing LNCaP tumor xenografts( 22.7 umol/kg dose); format: functional
Method in brief: (§1)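 Nude mice carrying xenografts of PSA-secreting human prostate LNCaP cells received the conjugate intraperitoneally once daily for 5 consecutive days. Circulating PSA and tumor weight were each expressed as percent reduction against vehicle-treated controls.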

Mus musculus [7] = test: Percentage weight reduction relative to vehicle control following intraperitoneal (ip) injection of conjugate dose for 5 consecutive days to nude mice bearing LNCaP tumor xenografts(36.6 umol/kg dose); format: functional; method in brief: as §1
Mus musculus [8] = test: Percentage weight reduction relative to vehicle control following intraperitoneal (ip) injection of conjugate dose for 5 consecutive days to nude mice bearing LNCaP tumor xenografts( 22.4 umol/kg dose); format: functional
Mus musculus [9] = test: Percentage weight reduction relative to vehicle control following intraperitoneal (ip) injection of conjugate dose for 5 consecutive days to nude mice bearing LNCaP tumor xenografts( 29.0 umol/kg dose); format: functional
Mus musculus [10] = test: Percentage weight reduction relative to vehicle control following intraperitoneal (ip) injection of conjugate dose for 5 consecutive days to nude mice bearing LNCaP tumor xenografts( 29.3 umol/kg dose); format: functional

Row | Structure (SMILES) | EC50 (DuPro) | EC50 (LNCaP [1]) | MTD (Mus musculus [2]) | Reduction (LNCaP [3]) | half-life (PSA) | other results
1 | COc1cccc2c1C(=O)c1c(O)c3c(c(O)c1C2=O)C[C@@](O)(C(=O)CO)C[C@@H]3OC1CC(NC(=O)[C@H](N)CC(C)C)C(O)C(C)O1 (stereo partly drawn) | 14 µM | 6.7 µM | 7.6 µM/kg | 10% |  | Reduction (Mus musculus [4]): -5%
2 | COc1cccc2c1C(=O)c1c(O)c3c(c(O)c1C2=O)C[C@@](O)(C(=O)CO)C[C@@H]3O[C@H]1C[C@H](NC(=O)[C@H](C)NC(=O)[C@H](C)NC(=O)[C@H](C)NC(C)=O)[C@H](O)[C@H](C)O1 | > 100 µM | > 100 µM |  |  |  | 
3 | COc1cccc2c1C(=O)c1c(O)c3c(c(O)c1C2=O)C[C@@](O)(C(=O)CO)C[C@@H]3OC1CC(NC(=O)[C@H](CC(C)C)NC(=O)[C@H](CO)NC(=O)[C@H](CCC(N)=O)NC(=O)[C@H](Cc2ccc(O)cc2)NC(=O)[C@H](CO)NC(=O)[C@H](C)NC(=O)[C@H](CCCN)NC(C)=O)C(O)C(C)O1 (stereo partly drawn) | > 100 µM | 7.3 µM | 29.7 µM/kg | 70% | 40 min | Reduction (Mus musculus [5]): 57%
4 | COc1cccc2c1C(=O)c1c(O)c3c(c(O)c1C2=O)C[C@@](O)(C(=O)CO)C[C@@H]3OC1CC(NC(=O)[C@H](CC(C)C)NC(=O)[C@H](CO)NC(=O)[C@@H](CCC(N)=O)NC(=O)[C@@H](NC(=O)[C@H](CO)NC(=O)[C@H](C)NC(=O)C2CC(O)CN2C(C)=O)C2CCCCC2)C(O)C(C)O1 (stereo partly drawn) | > 100 µM | 4.5 µM | 22.7 µM/kg | 96% | 20 min | Reduction (Mus musculus [6]): 81%
5 | COc1cccc2c1C(=O)c1c(O)c3c(c(O)c1C2=O)C[C@@](O)(C(=O)CO)C[C@@H]3O[C@H]1C[C@H](NC(=O)[C@H](CC(C)C)NC(=O)[C@H](CO)NC(=O)[C@H](C)NC(=O)[C@H](CO)NC(=O)[C@H](CCC(N)=O)NC(=O)[C@H](Cc2ccc(O)cc2)NC(=O)[C@H](CO)NC(=O)[C@H](C)NC(=O)[C@H](CCCCN)NC(=O)[C@H](CC(N)=O)NC(=O)[C@H](C)NC(C)=O)[C@H](O)[C@H](C)O1 (Ac-ANKASYQSASL-{Doxorubicin(3'-N)}) | > 100 µM | 12.5 µM |  |  | 30 min | 
6 | COc1cccc2c1C(=O)c1c(O)c3c(c(O)c1C2=O)C[C@@](O)(C(=O)CO)C[C@@H]3O[C@H]1C[C@H](NC(=O)[C@H](CC(C)C)NC(=O)[C@H](CO)NC(=O)[C@H](CO)NC(=O)[C@H](CCC(N)=O)NC(=O)[C@H](Cc2ccc(O)cc2)NC(=O)[C@H](CO)NC(=O)[C@H](C)NC(=O)[C@H](CCCCN)NC(=O)[C@H](CC(N)=O)NC(=O)[C@H](C)NC(C)=O)[C@H](O)[C@H](C)O1 (Ac-ANKASYQSSL-{Doxorubicin(3'-N)}) [listing 1 of 2 here] | > 100 µM | 6.3 µM |  |  |  | 
7 | COc1cccc2c1C(=O)c1c(O)c3c(c(O)c1C2=O)C[C@@](O)(C(=O)CO)C[C@@H]3O[C@H]1C[C@H](NC(=O)[C@H](CC(C)C)NC(=O)[C@H](CO)NC(=O)[C@H](CO)NC(=O)[C@H](CCC(N)=O)NC(=O)[C@H](Cc2ccc(O)cc2)NC(=O)[C@H](CO)NC(=O)[C@H](C)NC(=O)[C@H](CCCCN)NC(=O)[C@H](CC(N)=O)NC(=O)[C@H](C)NC(C)=O)[C@H](O)[C@H](C)O1 (Ac-ANKASYQSSL-{Doxorubicin(3'-N)}) [listing 2 of 2 here] |  |  | >36.6 µM/kg | 87% |  | Reduction (Mus musculus [7]): 81%
8 | COc1cccc2c1C(=O)c1c(O)c3c(c(O)c1C2=O)C[C@@](O)(C(=O)CO)C[C@@H]3O[C@H]1C[C@H](NC(=O)[C@H](CC(C)C)NC(=O)[C@H](CO)NC(=O)[C@H](CO)NC(=O)[C@H](CO)NC(=O)[C@H](CCC(N)=O)NC(=O)[C@H](Cc2ccc(O)cc2)NC(=O)[C@H](CO)NC(=O)[C@H](C)NC(=O)[C@H](CCCCN)NC(=O)[C@H](CC(N)=O)NC(=O)[C@H](C)NC(C)=O)[C@H](O)[C@H](C)O1 (Ac-ANKASYQSSSL-{Doxorubicin(3'-N)}) | 117 µM | 7 µM |  |  | 30 min | 
9 | COc1cccc2c1C(=O)c1c(O)c3c(c(O)c1C2=O)C[C@@](O)(C(=O)CO)C[C@@H]3OC1CC(NC(=O)[C@H](CC(C)C)NC(=O)[C@H](CO)NC(=O)[C@H](CCC(N)=O)NC(=O)[C@H](Cc2ccc(O)cc2)NC(=O)[C@H](CO)NC(=O)[C@H](C)NC(=O)[C@H](CCCCN)NC(C)=O)C(O)C(C)O1 (stereo partly drawn) (Ac-KASYQSL-X1) | 100 µM | 4.8 µM |  |  | 30 min | 
10 | COc1cccc2c1C(=O)c1c(O)c3c(c(O)c1C2=O)C[C@@](O)(C(=O)CO)C[C@@H]3OC1CC(NC(=O)[C@H](CC(C)C)NC(=O)[C@H](CO)NC(=O)[C@H](CCC(N)=O)NC(=O)[C@@H](NC(=O)[C@H](CO)NC(=O)[C@H](C)NC(=O)[C@H](CCCCN)NC(C)=O)C2CCCCC2)C(O)C(C)O1 (stereo partly drawn) (Ac-KAS[Chg]QSL-X1) [listing 1 of 2 here] | > 100 µM | 4.5 µM |  |  |  | 
11 | COc1cccc2c1C(=O)c1c(O)c3c(c(O)c1C2=O)C[C@@](O)(C(=O)CO)C[C@@H]3OC1CC(NC(=O)[C@H](CC(C)C)NC(=O)[C@H](CO)NC(=O)[C@H](CCC(N)=O)NC(=O)[C@@H](NC(=O)[C@H](CO)NC(=O)[C@H](C)NC(=O)[C@H](CCCCN)NC(C)=O)C2CCCCC2)C(O)C(C)O1 (stereo partly drawn) (Ac-KAS[Chg]QSL-X1) [listing 2 of 2 here] |  |  | 29.9 µM/kg | 95% |  | Reduction (Mus musculus [8]): 73%
12 | COc1cccc2c1C(=O)c1c(O)c3c(c(O)c1C2=O)C[C@@](O)(C(=O)CO)C[C@@H]3OC1CC(NC(=O)[C@H](CC(C)C)NC(=O)[C@H](CO)NC(=O)[C@H](CO)NC(=O)[C@H](CO)NC(=O)[C@H](CCC(N)=O)NC(=O)[C@H](Cc2ccc(O)cc2)NC(=O)[C@H](CCCCN)NC(C)=O)C(O)C(C)O1 (stereo partly drawn) (Ac-KYQSSSL-X1) | > 100 µM | 6.9 µM | 32.6 µM/kg | 90% | 60 min | Reduction (Mus musculus [9]): 70%
13 | COc1cccc2c1C(=O)c1c(O)c3c(c(O)c1C2=O)C[C@@](O)(C(=O)CO)C[C@@H]3OC1CC(NC(=O)[C@H](CC(C)C)NC(=O)[C@H](CO)NC(=O)[C@H](CCC(N)=O)NC(=O)[C@@H](NC(=O)[C@H](CO)NC(=O)[C@H](C)NC(=O)[C@@H]2CCCN2C(C)=O)C2CCCCC2)C(O)C(C)O1 (stereo partly drawn) (Ac-PAS[Chg]QSL-X1) | > 100 µM | 7.4 µM |  |  | 45 min | 
14 | COc1cccc2c1C(=O)c1c(O)c3c(c(O)c1C2=O)C[C@@](O)(C(=O)CO)C[C@@H]3OC1CC(NC(=O)[C@H](CC(C)C)NC(=O)[C@H](CO)NC(=O)[C@H](CO)NC(=O)[C@H](CO)NC(=O)[C@H](CCC(N)=O)NC(=O)[C@H](Cc2ccc(O)cc2)NC(=O)[C@H](CCCN)NC(C)=O)C(O)C(C)O1 (stereo partly drawn) (Ac-[Orn]YQSSSL-X1) | > 100 µM | 7 µM | 33 µM/kg | 93% | 120 min | Reduction (Mus musculus [10]): 80%
